This test is described as follows: inhibitors of GR-EGFP nuclear translocation, primary screen, dynein cargo transport inhibitor project, imaging, high-content, 3617.4 mouse cells (AID 1381). The conditions noted are these: stimulated with dexamethasone, 1 µM. The method in brief: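 Buffer or medium – tet-free medium with charcoal-stripped serum · Signal – automated 10x imaging of fixed Hoechst-stained cells · Also added – dexamethasone agonist, 1.0 µM final, for 30 min · Incubation – induction 48 h, compound 1 h, agonist 30 min · Read-out – GR-EGFP nuclear translocation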

[1] abbreviates: measured here: cell count per field, at 20 µM.
Where [2] appears, read: measured here: cytoplasmic GR-EGFP intensity, at 20 µM, stronger effect = higher value.
The mark [3] stands for this setting: measured here: nuclear GR-EGFP intensity, at 20 µM, stronger effect = lower value.
[4] abbreviates: measured here: cell count per field, at 50 µM.
Where [5] appears, read: measured here: cytoplasmic GR-EGFP intensity, at 50 µM, stronger effect = higher value.
The mark [6] stands for this setting: measured here: nuclear GR-EGFP intensity, at 50 µM, stronger effect = lower value.

SMILES strings stand for the structures. About 1,000 (0.45%) of roughly 220,000 compounds were called active.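 The calls were made as follows: active = plate z-score of nuclear minus cytoplasmic receptor signal below a set negative limit, without overly bright fluorescence or cell loss (cut at about -3.5 in these data, passing the limit was not always enough); inactive = the rest, inconclusive results apart.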 What follows is part of a selection rich in actives, with near analogues and random picks from the rest.

In the case of `COc1ccc(-c2csc(-c3cccs3)n2)cc1OC`, the z-score (at 20 µM, stronger effect = lower value) is 0.847 (inactive); the z-score under setting [1] is 0.288; the z-score under setting [2] was found to be -0.331; the z-score under setting [3] is 0.694.
On to `COc1ccc(-c2cc(C(F)(F)F)nc(SCC(=O)Nc3ccc4c(c3)OCO4)n2)cc1OC`, for which the z-score is -0.345 (inactive) (at 20 µM, stronger effect = lower value); 0.664 under setting [1]; -0.302 under setting [2]; -0.551 under setting [3].
On to `CCOC(=O)C(=Cc1ccccc1OC)C(=O)OCC`, for which the z-score runs as follows: (at 20 µM, stronger effect = lower value) -5.08 (active); under setting [1], 0.0073; under setting [2], 1.43; under setting [3], -2.52.
For `Cc1ccc(Cn2c(NC(=O)c3ccco3)nc3ccccc32)cc1` the same measures were 0.337 (inactive), -0.00289, -0.18 and 0.336.
Turning to `CCc1c(SCCC(=O)O)nc2ccccc2c1C`, the z-score was -0.704 (inactive) (at 20 µM, stronger effect = lower value); 0.903 under setting [1]; -0.252 under setting [2]; -0.0559 under setting [3].
Take `COc1ccc(-c2cc(C(F)(F)F)nc(S(C)(=O)=O)n2)cc1OC`: the z-score (at 20 µM, stronger effect = lower value) is -5.48 (active); the z-score under setting [1] was 0.235; the z-score under setting [2] stood at 1.61; the z-score under setting [3] is -2.61.
For `Cn1c2ccccc2c(=O)c2c(O)cccc21` the same measures were -0.39 (inactive), 0.337, -0.342 and -0.208.
As for `Cc1cc(=O)oc2c1c(C)nn2-c1ccc(Cl)cc1`, the z-score is, setting by setting: (at 20 µM, stronger effect = lower value) -0.357 (inactive); under setting [1], 1.43; under setting [2], -0.242; under setting [3], -0.696.
For `Cc1ccc(/C=N/NC(=S)NC2CCCCC2)o1` the same measures were -0.738 (inactive), -0.0991, -0.777 and -0.608.
For `CC(NC(=S)Nc1ccccc1)C1COc2ccccc2O1` (stereo not given) the same measures were 0.289 (inactive), 0.134, -0.0607 and 0.355.
On to `C=CS(=O)c1sc(Cl)c(N2CCOCC2)c1[N+](=O)[O-]` (stereo not given), for which the z-score (at 20 µM, stronger effect = lower value) was -5.81 (active); the z-score under setting [1] was determined as -1.51; the z-score under setting [2] came to 2.63; the z-score under setting [3] is -2.55.
For `COc1ccc(CN(Cc2ccc(OC)cc2)C(=O)c2cccs2)cc1` the same measures were -0.594 (inactive), 0.82, -0.256 and -0.492.
Regarding `O=C1c2cccc3cc(Br)cc(c23)C(=O)N1Nc1ccccc1`, the z-score is 0.228 (inactive) (at 20 µM, stronger effect = lower value); 0.252 under setting [1]; -0.199 under setting [2]; 0.671 under setting [3].
For `COc1ccc(-c2noc(-c3cccc(OC)c3OC)n2)cc1OC` the same measures were 1.03 (inactive), -0.605, -0.0658 and 0.927.
Consider `COc1cc2c(cc1OC)C(C(C)C)=NC(C)(C)C2`, for which the z-score is, setting by setting: (at 50 µM, stronger effect = lower value) 1.53 (inactive); under setting [4], -0.94; under setting [5], -0.084; under setting [6], 1.55.
Regarding `COc1ccc2c(c1)cc1n2CCN=C1NN`, the z-score is 1.67 (inactive) (at 20 µM, stronger effect = lower value); -0.465 under setting [1]; -0.0728 under setting [2]; 0.848 under setting [3].
With `CCN(CC)c1ccc2oc(=O)c(C)nc2c1`, the z-score reads like this: (at 50 µM, stronger effect = lower value) -4.98 (active); under setting [4], 0.102; under setting [5], 1.35; under setting [6], -2.69.
As for `O=C(NCCOCc1ccc(Cl)cc1)c1ncn[nH]1`, the z-score is 0.731 (inactive) (at 20 µM, stronger effect = lower value); -0.271 under setting [1]; -0.00295 under setting [2]; 0.605 under setting [3].
For `CCOc1ccc(C(C)=O)cc1CSc1nnc(-c2ccncc2)n1CCOC` the same measures were 0.185 (inactive), 0.406, -0.242 and 0.523.
`CCc1ccc(/C=N/NC(=O)c2ccc(OC3CCCC3)cc2)s1`: the z-score was -0.285 (inactive) (at 50 µM, stronger effect = lower value); 0.0349 under setting [4]; -0.199 under setting [5]; -0.114 under setting [6].
As for `Cc1ccc(CNC(=O)Cn2c(=O)c3sccc3n(Cc3cccc([N+](=O)[O-])c3)c2=O)cc1`, the z-score was -0.763 (inactive) (at 20 µM, stronger effect = lower value); 0.845 under setting [1]; -0.184 under setting [2]; -0.435 under setting [3].
As for `CC(C)CNc1ncnc2c1cnn2Cc1ccc(Cl)cc1`, the z-score reads like this: (at 20 µM, stronger effect = lower value) -0.416 (inactive); under setting [1], 0.999; under setting [2], -0.294; under setting [3], -0.416.
Take `CCN(CC)C(=O)CN(c1cccc([N+](=O)[O-])c1)S(=O)(=O)c1ccccc1`: the z-score runs as follows: (at 20 µM, stronger effect = lower value) -0.611 (inactive); under setting [1], 0.944; under setting [2], -0.266; under setting [3], -0.263.
With `COc1ccc(C(C#N)N2N=C(C)CC2(C)C)cc1` (stereo not given), the z-score was -0.0116 (inactive) (at 20 µM, stronger effect = lower value); -0.511 under setting [1]; -0.208 under setting [2]; -0.808 under setting [3].
For the molecule `Cc1ccc(S(=O)(=O)C2C(=O)NC3(C)CC2c2ccccc2O3)cc1` (stereo not given), the z-score runs as follows: (at 20 µM, stronger effect = lower value) -0.689 (inactive); under setting [1], -0.187; under setting [2], -0.199; under setting [3], -0.503.
For `CC1=C/C(=N\S(=O)(=O)c2ccccc2)C(C(C)C)=CC1=O`, the z-score (at 20 µM, stronger effect = lower value) was -0.707 (inactive); the z-score under setting [1] was -0.217; the z-score under setting [2] was -0.313; the z-score under setting [3] is 0.209.
For `C[C@@H]1C[C@@H]2O[C@H]2/C=C\C=C\C(=O)Cc2c(Cl)c(O)cc(O)c2C(=O)O1` the same measures were -3.8 (active), 0.512, 1.82 and -1.89.
Consider `Nc1ccccc1Sc1ccc(C(F)(F)F)cc1[N+](=O)[O-]`, for which the z-score by setting is: (at 20 µM, stronger effect = lower value) -0.595 (inactive); under setting [1], 0.488; under setting [2], -0.213; under setting [3], -0.319.
As for `O=C(CSc1ccccc1F)NC1CCS(=O)(=O)C1` (stereo not given), the z-score is -0.432 (inactive) (at 20 µM, stronger effect = lower value); 0.683 under setting [1]; -0.305 under setting [2]; 0.2 under setting [3].
Turning to `COc1ccc(CCNC(=O)C(Sc2ccccn2)c2ccccc2)cc1OC` (stereo not given), the z-score runs as follows: (at 20 µM, stronger effect = lower value) 1.23 (inactive); under setting [1], -0.867; under setting [2], -0.00233; under setting [3], 0.852.
On to `Cc1ccc(NC(=O)CN(C)Cc2ccc(F)cc2)c([N+](=O)[O-])c1`, for which the z-score was -0.244 (inactive) (at 20 µM, stronger effect = lower value); -0.235 under setting [1]; -0.22 under setting [2]; -0.284 under setting [3].
On to `Cc1ccc(Cn2c(C)nc3c(c2=O)c2nc4ccccc4nc2n3Cc2ccco2)cc1`, for which the z-score is -4.55 (active) (at 50 µM, stronger effect = lower value); -0.433 under setting [4]; 0.482 under setting [5]; -1.83 under setting [6].
Turning to `C[C@@H](NC(=O)OC(C)(C)C)c1nnc(S(=O)(=O)Cc2ccccc2)o1`, the z-score (at 20 µM, stronger effect = lower value) was -5.36 (active); the z-score under setting [1] is 0.73; the z-score under setting [2] is 1.44; the z-score under setting [3] is -2.38.
For `COC(=O)c1ccc(Sc2ccc(F)cc2)c(N)c1` the same measures were 0.257 (inactive), 0.499, -0.377 and 0.132.
For `O=S1(=O)CC/C(=N\Nc2ccc(F)cc2)c2ccsc21` the same measures were -0.204 (inactive), -0.257, -0.126 and -0.15.

Source of the values: PubChem BioAssay AID1381 (University of Pittsburgh Molecular Library Screening Center, 2008).
